Reference: PMC2667967 (Cancer cell, 2008)
Non-standard residues stand in square brackets, D forms with d. No end group written: not given here. *: point of attachment. FITC = O=C1OC2(c3ccc(O)cc3Oc3cc(O)ccc32)c2ccc(NC(=S)*)cc21

Legend:
GST-Bcl-2 [1] = molecular target: T1, GST-Bcl-2 (Homo sapiens, UniProt P10415); experiment: FP competition assay, GST-Bcl-2; type: binding; conditions: 200 nM GST-Bcl-2, 20 nM FITC-NuBCP-r8, PBS pH 7.6, 25°C, triplicate
[2] = test system: Jurkat cells stably expressing Bcl-2; experiment: Apoptosis of Jurkat cells stably expressing Bcl-2; type: cell-based; conditions: Figure S3
Outline: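 Jurkat cells stably carrying an empty neo vector or a Bcl-2 expression vector, with Bcl-2 levels checked by immunoblot. Cells were exposed to the test peptide (10 µM) in medium with 5% FBS for 36 h. Apoptosis was scored by DAPI nuclear morphology.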

CEM leukemia cells = experiment: Killing of CEM leukemia cells stably expressing Bcl-2; type: cell-based; conditions: Figure S4
Bcl-2^−/−MEFs = experiment: Apoptosis of Bcl-2 knockout MEFs; type: cell-based, mouse; conditions: STS 0.1 µM or Bad BH3 peptide 10 µM, 36 h, DAPI
Outline: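 Wild-type and Bcl-2−/− MEFs, with Bcl-2 status confirmed by immunoblotting, were exposed to staurosporine (0.1 µM) or Bad BH3 peptide (10 µM) for 36 h. Peptide treatments used medium with 10% FBS unless otherwise specified. Apoptosis was scored from nuclear morphology after DAPI staining.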

GST-Bcl-2 [3] = molecular target: T1, GST-Bcl-2; experiment: circular dichroism
GST-Bcl-2/1-90 [4] = molecular target: GST-Bcl-2/1-90 (UniProt P10415); experiment: fluorescence polarisation
Sequence of GST-Bcl-2/1-90 (UniProt P10415) (P10415 1-90): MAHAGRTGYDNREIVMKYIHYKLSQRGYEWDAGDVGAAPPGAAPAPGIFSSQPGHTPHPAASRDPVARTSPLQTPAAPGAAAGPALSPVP

GST-Bcl-2 [5] = molecular target: T1, GST-Bcl-2; experiment: FP binding to GST-Bcl-2; conditions: 200 nM protein, 20 nM FITC peptide-r8, PBS pH 7.6, 25°C, triplicate
Outline: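 GST-Bcl-2 (200 nM) was incubated briefly with FITC-labelled, r8-fused test peptide (20 nM) in PBS, pH 7.6, at 25°C, in triplicate. GST-Bcl-XL and GST served as comparison proteins. Polarization was read at excitation 485 nm and emission 530 nm once the signal stabilized within 20 min. Kd was calculated from single-site binding curves and reported as mean ± SD.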

GST = experiment: FP binding to GST; conditions: 200 nM protein, 20 nM FITC peptide-r8, PBS pH 7.6, 25°C
Outline: (§1)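 Fluorescence polarization: 200 nM protein (GST or GST-Bcl-XL) was incubated with FITC-labelled r8 test peptide (20 nM) in PBS, pH 7.6, at 25°C, in triplicate. FP was read once the signal stabilized within 20 min (excitation 485 nm, emission 530 nm). Results are mean ± SD.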

GST-Bcl-XL [6] = molecular target: GST-Bcl-XL (Homo sapiens, UniProt Q07817); experiment: FP binding to GST-Bcl-XL; conditions: 200 nM protein, 20 nM FITC peptide-r8, PBS pH 7.6, 25°C
Sequence of GST-Bcl-XL (Homo sapiens, UniProt Q07817) (Q07817 whole entry): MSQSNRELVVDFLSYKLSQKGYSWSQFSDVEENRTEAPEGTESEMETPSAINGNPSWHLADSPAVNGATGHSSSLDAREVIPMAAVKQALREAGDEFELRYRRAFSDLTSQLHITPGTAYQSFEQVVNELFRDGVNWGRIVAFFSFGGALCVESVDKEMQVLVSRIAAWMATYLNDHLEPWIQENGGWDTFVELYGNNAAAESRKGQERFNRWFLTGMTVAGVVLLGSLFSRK
Outline: as §1

Bax = Bax activation in Bcl-2 knockout MEFs; type: cell-based, mouse; conditions: NuBCP-9 10 µM 16 hr; or GFP-Nur77/478-504 cotransfected with Bcl-2
Outline: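 Bcl-2−/− MEFs were run with wild-type MEFs and exposed to the test peptide (10 µM) for 16 hr. Alternatively, Bcl-2−/− MEFs were cotransfected with Bcl-2 (1 µg) plus GFP or GFP-Nur77/478-504 (1 µg). Active Bax was immunostained with 6A7 antibody and read by flow cytometry. Comparisons were treated vs untreated, or GFP-only vs Bcl-2-coexpressing cells from the same transfection.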

Bfl-1 = experiment: Co-IP with Bfl-1; type: binding; conditions: HEK293T
Outline: (§2)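 HEK293T cells were transfected with GFP-Nur77/478-504 (2 µg), with or without a Myc-tagged Bcl-2 family member plasmid (0.8 µg). Lysates were immunoprecipitated and complexes detected by western blot. Input was 5% of lysate, and one of three experiments is shown.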

Bcl-B = experiment: Co-IP with Bcl-B; type: binding; conditions: HEK293T
Outline: as §2

[7] = test system: mitochondria (RFP-Mito), H460 cells; experiment: Mitochondrial targeting in H460 cells; type: cell-based; conditions: FITC-D-NuBCP-9-r8 6 µM, 2 hr, or GFP fusions transfected 12 hr
Outline: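 H460 cells on glass coverslips were transfected with RFP-Mito (50 ng) plus GFP fused to Nur77 residues 489–497 or 478–504 (50 ng) for 12 hr. In a second arm, cells were transfected with RFP-Mito for 12 hr and then treated with 6 µM FITC-labelled, r8-fused test peptide for 2 hr. Subcellular fluorophore localization was analysed by confocal microscopy.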

[8] = test system: various cancer cell lines; experiment: Apoptosis induction, various cancer cell lines; type: cell-based
[9] = test system: normal primary mammary epithelial cells; experiment: Apoptosis of normal primary mammary epithelial cells; type: cell-based; conditions: 24 h, Annexin V; r8 conjugate
Outline: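 Normal primary mammary epithelial cells were run alongside ZR-75-1 breast cancer cells. They were exposed to the r8-conjugated test peptide for 24 h in medium with 10% FBS. Apoptosis was read by Annexin V binding on flow cytometry.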

GST-Bcl-2/1-90 [10] = molecular target: GST-Bcl-2/1-90 (UniProt P10415 1-90); experiment: fluorescence polarisation
Sequence of GST-Bcl-2/1-90 (UniProt P10415 1-90) (P10415 1-90): as the sequence (P10415 1-90) above

GST-Bcl-XL [11] = molecular target: GST-Bcl-XL (UniProt Q07817-1 1-233); experiment: fluorescence polarisation
Sequence of GST-Bcl-XL (UniProt Q07817-1 1-233) (Q07817 whole entry): as the sequence (Q07817 whole entry) above

GST-Bcl-2 [12] = molecular target: GST-Bcl-2 (UniProt P10415 1-239); experiment: circular dichroism
Sequence of GST-Bcl-2 (UniProt P10415 1-239) (P10415 whole entry): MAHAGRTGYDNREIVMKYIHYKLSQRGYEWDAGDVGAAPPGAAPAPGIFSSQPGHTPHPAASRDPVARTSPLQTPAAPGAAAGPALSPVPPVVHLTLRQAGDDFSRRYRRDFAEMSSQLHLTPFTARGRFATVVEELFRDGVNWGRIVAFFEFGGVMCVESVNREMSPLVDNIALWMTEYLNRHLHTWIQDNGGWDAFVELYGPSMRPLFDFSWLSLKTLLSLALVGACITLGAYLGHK

T1 sequence (P10415 whole entry): as above
Sequence of D-NuBCP-9 (unlabeled, in vitro assays) (P22736 whole entry, looked up): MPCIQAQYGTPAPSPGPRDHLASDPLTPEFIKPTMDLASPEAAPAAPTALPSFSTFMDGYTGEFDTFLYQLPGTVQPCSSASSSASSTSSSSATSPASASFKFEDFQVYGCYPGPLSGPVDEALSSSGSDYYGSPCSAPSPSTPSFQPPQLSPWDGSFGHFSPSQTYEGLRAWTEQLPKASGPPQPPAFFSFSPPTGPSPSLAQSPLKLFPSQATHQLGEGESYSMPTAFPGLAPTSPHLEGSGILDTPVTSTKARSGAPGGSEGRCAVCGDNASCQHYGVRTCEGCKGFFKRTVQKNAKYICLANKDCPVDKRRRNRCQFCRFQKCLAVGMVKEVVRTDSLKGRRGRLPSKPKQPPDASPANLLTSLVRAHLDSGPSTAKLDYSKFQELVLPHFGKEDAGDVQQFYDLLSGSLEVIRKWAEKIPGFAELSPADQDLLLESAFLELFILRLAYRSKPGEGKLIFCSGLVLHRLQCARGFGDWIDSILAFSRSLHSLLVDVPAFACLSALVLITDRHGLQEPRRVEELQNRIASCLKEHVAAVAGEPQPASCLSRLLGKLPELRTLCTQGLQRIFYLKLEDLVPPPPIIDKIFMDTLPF
Sequence of FITC-D-NuBCP-9-r8 (P22736 whole entry, looked up): as above

`CN(C)CC[C@H](CSc1ccccc1)Nc1ccc(S(=O)(=O)NC(=O)c2ccc(N3CCN(Cc4ccccc4-c4ccc(Cl)cc4)CC3)cc2)cc1[N+](=O)[O-]` [ABT-737] was tested, and the “competition with FITC-NuBCP-9 binding to GST-Bcl-2” value (GST-Bcl-2 [1]) was “failure of either a BH3 peptide (Bak BH3) or a potent small molecule inhibitor (ABT-737) that targets the Bcl-2 BH3- binding site to reduce FITC-NuBCP-9 binding to GST-Bcl-2”.

For `CN[C@@H]1C[C@H]2O[C@@](C)([C@@H]1OC)n1c3ccccc3c3c4c(c5c6ccccc6n2c5c31)C(=O)NC4` [STS, staurosporine], the “effect of Bcl-2 overexpression on apoptosis” value [2] was “attenuated by Bcl-2 overexpression in Jurkat cells”, the “effect of stable Bcl-2 expression on killing” value (CEM leukemia cells) was “prevented the killing” and the “effect of Bcl-2 knockout on death effect” value (Bcl-2^−/−MEFs) was “enhanced in Bcl-2^−/−MEFs”.

In the case of “D-NuBCP-9 (unlabeled, in vitro assays) (from UniProt P22736 489-497) (peptide)”, the Kd (GST-Bcl-2 [3]) is reported as 2000 nM and the stoichiometry N (GST-Bcl-2 [3]) is reported as 1.

In the case of “FITC-D-NuBCP-9-r8 (from UniProt P22736 489-497) (peptide)”, the Kd (GST-Bcl-2/1-90 [4]) is reported as 2500 nM.

For “FITC-NuBCP-9/AA: FITC-labeled NuBCP-9/AA ({FITC}-ASRSLHSLA; also: r8 (D-Arg octamer) attached, end not given here)”, the “FP change with GST-Bcl-2” value (GST-Bcl-2 [5]) was “little affected”.

“FITC-NuBCP-9: FITC-labeled NuBCP-9 (r8) ({FITC}-FSRSLHSLL; also: r8 (D-Arg octamer) attached, end not given here)” was tested, and the “FP change with GST” value (GST) was “neither GST-Bcl-XL nor GST, induced a concentration-dependent FP”, the “FP change with GST-Bcl-XL” value (GST-Bcl-XL [6]) was “neither GST-Bcl-XL nor GST, induced a concentration-dependent FP” and the “FP change with GST-Bcl-2” value (GST-Bcl-2 [5]) was “induced a concentration-dependent FP of FITC-NuBCP-9 and FITC-D-NuBCP-9”.

In the case of “GFP-Nur77/478-504: residues 478–504 of Nur77 fused with green fluorescence protein (GFGDWIDSILAFSRSLHSLLVDVPAFA; also: fused with GFP, end not given here)”, the “Bax activation, Bcl-2^−/−MEFs” value (Bax) is reported as “Expression of Bcl-2 in Bcl-2^−/−MEFs restores Bax activation by NuBCP”, the “binding to Bfl-1” value (Bfl-1) is reported as “bound to anti-apoptotic Bcl-2 family members, Bcl-B and Bfl-1” and the “binding to Bcl-B” value (Bcl-B) is reported as “bound to anti-apoptotic Bcl-2 family members, Bcl-B and Bfl-1”. The “co-localization with RFP-Mito” value [7] was “co-localized extensively with RFP-Mito”.

In the case of “NuBCP-20: 20 amino acid peptide (aa 480 to 499) of Nur77 (GDWIDSILAFSRSLHSLLVD; UniProt P22736 480-499, looked up, fragment)”, the apoptotic effect ([8]; r8 conjugate) is reported as “potent apoptotic effect in various cancer cell lines”, the “apoptotic potency relative to Bid BH3 peptide” value ([8]; various cancer cell lines) is reported as “more potent than a BH3 peptide derived from the pro-apoptotic Bcl-2 family member Bid” and the apoptosis induction [9] is reported as “Neither NuBCP-20 nor NuBCP-9 induced the apoptosis of normal primary mammary epithelial cells”.

Molecule {FITC}-FSRSLHSLL[dR][dR][dR][dR][dR][dR][dR][dR] (peptide, UniProt P22736 489-497, looked up) [FITC-NuBCP-9-r8] has a Kd (GST-Bcl-2/1-90 [10]) of 1700 nM.

In the case of VHLTLRQAGDDFSRR (also: F5M-labelled Cys, position not given here) [F5M-Bcl-2 BH3 peptide], the Kd (GST-Bcl-XL [11]) is reported as 145 nM.

In the case of FSRSLHSLL (peptide, UniProt P22736 489-497, looked up) [NuBCP-9 (unlabeled, in vitro assays)], the “stoichiometry N” value (GST-Bcl-2 [12]) is reported as 1.
